Drawing on ChEMBL document CHEMBL1124598, “Benzofuro[2,3-c]pyridin-6-ols: synthesis, affinity for opioid-receptor subtypes, and antinociceptive activity” (J Med Chem, 1989), this text covers ED50 for nine compounds.

This test concerns Mus musculus. Nature of the test: Analgesic activity 30 min after subcutaneous administration in mouse by using PQW test. The test is classed as functional. The settings on record: sc, 0.5 h. Summed up: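 Male CF-1 mice (18-23 g), ten per dose; compound given sc, then 30 min later phenylquinone 3.75 mg/kg in 5% aqueous ethanol ip. Mice observed 10 min in free-moving cages for abdominal stretching. ED50 determined with 95% confidence limits.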
Usually ED50 stands for the dose at which the effect has come halfway, by size or by number of responders. Lower therefore signals greater potency. `CC[C@@]12CCN(CCc3ccccc3)C[C@@H]1Oc1ccc(O)cc12`: the ED50 was 0.00037 µmol/kg.

The compound `CC[C@@]12CCN(CC3CCCC3)C[C@@H]1Oc1ccc(O)cc12` displayed an ED50 of 0.0521 µmol/kg.

`CC[C@@]12CCN(CC3CC3)C[C@@H]1Oc1ccc(O)cc12`: the ED50 stood at 0.00119 µmol/kg.

The compound `CCCN1CC[C@@]2(CC)c3cc(O)ccc3O[C@H]2C1` showed a 50% effective dose (ED50) of 0.0051 µmol/kg.

The compound `CC[C@@]12CCN(CC3CCC3)C[C@@H]1Oc1ccc(O)cc12` yielded an ED50 of 0.00145 µmol/kg.

`CC[C@@]12CCN(Cc3ccoc3)C[C@@H]1Oc1ccc(O)cc12` had an ED50 of 0.0512 µmol/kg.

`CC[C@@]12CCN(CC3CCCO3)C[C@@H]1Oc1ccc(O)cc12` (some centres undefined) showed an ED50 of 0.005 µmol/kg.

Consider `CC[C@@]12CCN(Cc3ccco3)C[C@@H]1Oc1ccc(O)cc12`, for which the ED50 is 0.0908 µmol/kg.

With `CC[C@@]12CCN(C)C[C@@H]1Oc1ccc(O)cc12`, the ED50 was determined as 0.005 µmol/kg.
